Data taken from ChEMBL document CHEMBL6134765, “Rapid identification of novel indolylarylsulfone derivatives as potent HIV-1 NNRTIs via miniaturized CuAAC click-chemistry-based combinatorial libraries” (RSC Med Chem, 2025).

Experiments:
[1] = target: Human immunodeficiency virus type 1 reverse transcriptase (Human immunodeficiency virus 1) (UniProt Q72547); assay: Inhibition of recombinant HIV-1 reverse transcriptase at 0.66 mM incubated for 1 hr by ELISA relative to control
In short: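 Each library compound was tested directly as the crude click mixture (diluted in DMSO to 2 mM per well) against HIV-1 RT at 0.66 mM, using an ELISA-based RT kit following the kit protocol. Blank controls held DMSO, TBTA, CuSO4·5H2O and sodium ascorbate. Inhibition is expressed as a percentage.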

[2] = tested on: Human immunodeficiency virus 1; assay: Antiviral activity against wild-type HIV-1 IIIB infected in human MT4 cells incubated for 5 days by spectrophometry based MTT assay; type: functional, organism-based; settings: Human immunodeficiency virus 1, IIIB, MT4, 120 h
In short: (§1)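 MTT protection assay in MT-4 cells infected with HIV-1 IIIB or HIV-2 ROD. EC50 is the compound concentration giving 50% protection of the cultures against virus-induced cytotoxicity.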

[3] = tested on: Human immunodeficiency virus 2; assay: Antiviral activity against HIV-2 ROD infected in human MT4 cells incubated for 5 days by spectrophotometry based MTT assay; type: functional, organism-based; settings: Human immunodeficiency virus 2, ROD, MT4, 120 h; in short: as §1
[4] = Cytotoxicity against human MT4 cells assessed as reduction in cell viability incubated for 5 days by MTT assay; type: toxicity, cell-based; settings: time 5 day
In short: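 Mock-infected MT-4 cultures were read by MTT for cell viability. CC50 is the concentration that reduces viability by 50%.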

[5] = Selectivity index, ratio of CC50 for cytotoxicity against human MT4 cells to EC50 for antiviral activity against wild-type HIV-1 IIIB infected in human MT4 cells; type: toxicity, cell-based; settings: read-out: Ratio CC50/EC50
In short: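 Selectivity index is calculated as CC50 (mock-infected MT-4, MTT) divided by EC50 (HIV-1 IIIB protection of MT-4, MTT).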

[6] = tested on: Human immunodeficiency virus 1; assay: Antiviral activity against HIV-1 harboring L100I mutant infected in human MT4 cells assessed as inhibition of virus induced cytotoxicity incubated for 5 days by spectrophometry based MTT assay; type: functional, organism-based; settings: Human immunodeficiency virus 1, MT4, 120 h
In short: (§2)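 MT-4 cells (from Dr. N. Yamamoto, Yamaguchi University) infected with single-mutant (L100I, K103N, Y181C, Y188L, E138K) or double-mutant (F227L/V106A; RES056 = K103N/Y181C) HIV-1 strains. Protection against virus-induced cytotoxicity was read by the MTT method. EC50 is the concentration giving 50% protection of the cell cultures.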

[7] = tested on: Human immunodeficiency virus 1; assay: Antiviral activity against HIV-1 harboring K103N mutant infected in human MT4 cells assessed as inhibition of virus induced cytotoxicity incubated for 5 days by spectrophometry based MTT assay; type: functional, organism-based; settings: Human immunodeficiency virus 1, MT4, 120 h; in short: as §2
[8] = tested on: Human immunodeficiency virus 1; assay: Antiviral activity against HIV-1 harboring Y181C mutant infected in human MT4 cells assessed as inhibition of virus induced cytotoxicity incubated for 5 days by spectrophometry based MTT assay; type: functional, organism-based; settings: Human immunodeficiency virus 1, MT4, 120 h; in short: as §2
[9] = tested on: Human immunodeficiency virus 1; assay: Antiviral activity against HIV-1 harboring Y188L mutant infected in human MT4 cells assessed as inhibition of virus induced cytotoxicity incubated for 5 days by spectrophometry based MTT assay; type: functional, organism-based; settings: Human immunodeficiency virus 1, MT4, 120 h; in short: as §2
[10] = tested on: Human immunodeficiency virus 1; assay: Antiviral activity against HIV-1 harboring E138K mutant infected in human MT4 cells assessed as inhibition of virus induced cytotoxicity incubated for 5 days by spectrophometry based MTT assay; type: functional, organism-based; settings: Human immunodeficiency virus 1, MT4, 120 h; in short: as §2
[11] = tested on: Human immunodeficiency virus 1; assay: Antiviral activity against HIV-1 harboring F227L/V106A double mutant infected in human MT4 cells assessed as inhibition of virus induced cytotoxicity incubated for 5 days by spectrophometry based MTT assay; type: functional, organism-based; settings: Human immunodeficiency virus 1, MT4, 120 h; in short: as §2
[12] = tested on: Human immunodeficiency virus 1; assay: Antiviral activity against HIV-1 harboring RES056 mutant infected in human MT4 cells assessed as inhibition of virus induced cytotoxicity incubated for 5 days by spectrophometry based MTT assay; type: functional, organism-based; settings: Human immunodeficiency virus 1, MT4, 120 h; in short: as §2

SMILES | inhibition [1] [%] | EC50 [2] [µM] | EC50 [3] [µM] | CC50 at 120 h [4] [µM] | selectivity ratio [5] | EC50 [6] [µM] | EC50 [7] [µM] | EC50 [8] [µM] | EC50 [9] [µM] | EC50 [10] [µM] | EC50 [11] [µM] | EC50 [12] [µM]
Cc1cc(C)cc(S(=O)(=O)c2c(C(=O)NCc3cn(Cc4cccc(Cl)c4)nn3)[nH]c3ccc(Cl)cc23)c1 | < 85 | – | – | – | – | – | – | – | – | – | – | –
Cc1cc(C)cc(S(=O)(=O)c2c(C(=O)NCc3cn(CC(=O)NC4CC4)nn3)[nH]c3ccc(Cl)cc23)c1 | < 85 | – | – | – | – | – | – | – | – | – | – | –
COC(=O)c1cccc(-n2cc(CNC(=O)c3[nH]c4ccc(Cl)cc4c3S(=O)(=O)c3cc(C)cc(C)c3)nn2)c1 | < 85 | – | – | – | – | – | – | – | – | – | – | –
CCOC(=O)Cn1cc(CNC(=O)c2[nH]c3ccc(Cl)cc3c2S(=O)(=O)c2cc(C)cc(C)c2)nn1 | > 85 | 0.032 | 226 | > 236 | > 7330 | 0.17 | 0.34 | 0.63 | 33.4 | 0.1 | 1.7 | 204
Cc1cc(C#N)cc(C)c1Oc1nc(Nc2ccc(C#N)cc2)nc(N)c1Br [ETRAVIRINE] | – | – | – | > 6.33 | > 1640 | – | – | – | – | – | 0.018 | 0.038
Cc1cc(C)cc(S(=O)(=O)c2c(C(=O)NCc3cn(Cc4cccc(C#N)c4)nn3)[nH]c3ccc(Cl)cc23)c1 | > 85 | 0.062 | > 166 | 166 | 2680 | 0.34 | 1.24 | 1.1 | > 35.3 | 0.35 | 2.96 | > 166
Cc1cc(C)cc(S(=O)(=O)c2c(C(=O)NCc3cn(-c4ccc(C(=O)O)cc4)nn3)[nH]c3ccc(Cl)cc23)c1 | < 85 | – | – | – | – | – | – | – | – | – | – | –
Cc1cc(C)cc(S(=O)(=O)c2c(C(=O)NCc3cn(CC(=O)Nc4ccc(C(F)(F)F)cc4)nn3)[nH]c3ccc(Cl)cc23)c1 | > 85 | 0.11 | > 17 | 17 | 148 | 0.59 | 1.72 | > 7.41 | 0.4 | 2.22 | > 17 | > 17
Cc1cc(C)cc(S(=O)(=O)c2c(C(=O)NCc3cn(CC(=O)N4CCCC4)nn3)[nH]c3ccc(Cl)cc23)c1 | < 85 | – | – | – | – | – | – | – | – | – | – | –
Cc1cc(C)cc(S(=O)(=O)c2c(C(=O)NCc3cn(Cc4ccc(C#N)cc4)nn3)[nH]c3ccc(Cl)cc23)c1 | < 85 | – | – | – | – | – | – | – | – | – | – | –
Cc1cc(C)cc(S(=O)(=O)c2c(C(=O)NCc3cn(Cc4ccc([N+](=O)[O-])cc4)nn3)[nH]c3ccc(Cl)cc23)c1 | < 85 | – | – | – | – | – | – | – | – | – | – | –
Cc1cc(C)cc(S(=O)(=O)c2c(C(=O)NCc3cn(CC(=O)Nc4ccc(Br)cc4)nn3)[nH]c3ccc(Cl)cc23)c1 | > 85 | 0.068 | > 15.8 | 15.8 | 231 | 0.38 | 1.5 | 0.54 | 4.08 | 0.15 | 1.87 | > 15.8
Cc1cc(C)cc(S(=O)(=O)c2c(C(=O)NCc3cn(Cc4ccccc4C)nn3)[nH]c3ccc(Cl)cc23)c1 | < 85 | – | – | – | – | – | – | – | – | – | – | –
COC(=O)Cn1cc(CNC(=O)c2[nH]c3ccc(Cl)cc3c2S(=O)(=O)c2cc(C)cc(C)c2)nn1 | > 85 | 0.045 | > 6.46 | 6.46 | 143 | 0.22 | 0.14 | 0.8 | 11.7 | 0.17 | 1.07 | > 6.46
Cc1cc(C)cc(S(=O)(=O)c2c(C(=O)NCc3cn(CCCc4ccccc4)nn3)[nH]c3ccc(Cl)cc23)c1 | > 85 | 0.39 | > 117 | 117 | 302 | 1.87 | 3.25 | 2.71 | > 117 | 1.39 | 9.7 | > 117
Cc1cc(C)cc(S(=O)(=O)c2c(C(=O)NCc3cn(Cc4ccc(Cl)cc4)nn3)[nH]c3ccc(Cl)cc23)c1 | < 85 | – | – | – | – | – | – | – | – | – | – | –
Cc1cc(C)cc(S(=O)(=O)c2c(C(=O)NCc3cn(-c4ccc(C(=O)O)cc4Cl)nn3)[nH]c3ccc(Cl)cc23)c1 | < 85 | – | – | – | – | – | – | – | – | – | – | –
Cc1cc(C)cc(S(=O)(=O)c2c(C(=O)NCc3cn(CC(=O)Nc4ccccc4)nn3)[nH]c3ccc(Cl)cc23)c1 | < 85 | – | – | – | – | – | – | – | – | – | – | –
Nc1ccn([C@@H]2CS[C@H](CO)O2)c(=O)n1 [LAMIVUDINE] | – | – | – | > 87.2 | > 17 | – | – | – | 3.56 | – | – | –
